Holding throughout (details): defibrinated sheep red blood cells, read-out: TI
The nature of data set [1]: Therapeutic index, ratio of HC50 for defibrinated sheep RBC to MIC50 for colistin-resistant Acinetobacter baumannii 19606R. In a few lines: (§1)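 TI is HC50/MIC50. For HC50, defibrinated sheep erythrocytes were washed in Hank's medium with 20 mM glucose (pH 7.2), held at 2 × 10^7 cells/mL, and incubated 4 h at 37 °C with peptide in triplicate. After centrifugation, hemoglobin release was read at 550 nm.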

Data set [2] is described as follows: Therapeutic index, ratio of HC50 for defibrinated sheep RBC to MIC50 for Listeria monocytogenes CECT 4032. In a few lines:
as §1

Data set [3] can be described thus: Therapeutic index, ratio of HC50 for defibrinated sheep RBC to MIC50 for Staphylococcus aureus CECT 240. The method, boiled down:
as §1

*1 amine or outer side, *2 acyl side, *3 side chain or, on linkers, in order; H or OH if unused. Where a SMILES comes first, the peptide text is derived from it. [ ]: non-standard residue; d: D form. X1 = O=C([C@H](N[*:1])C1c2ccccc2-c2ccccc21)[*:2]; d1Nal = N[C@H](Cc1cccc2ccccc12)C(=O)O; d2Nal = N[C@H](Cc1ccc2ccccc2c1)C(=O)O; dTic = O=C(O)[C@H]1Cc2ccccc2CN1; Orn = NCCC[C@H](N)C(=O)O

As for `CC(C)C[C@@H]1NC(=O)[C@H](CCCN)NC(=O)[C@H](C(C)C)NC(=O)[C@@H]2CCCN2C(=O)[C@@H](C2c3ccccc3-c3ccccc32)NC(=O)[C@H](CC(C)C)NC(=O)[C@H](CCCN)NC(=O)[C@H](C(C)C)NC(=O)[C@@H]2CCCN2C(=O)[C@@H](C2c3ccccc3-c3ccccc32)NC1=O` (cyclo(L[X1]PV[Orn]L[X1]PV[Orn])), the selectivity ratio in data set [1] was greater than 0.1.

On to `CC(C)C[C@@H]1NC(=O)[C@H](CCCN)NC(=O)[C@H](C(C)C)NC(=O)[C@@H]2CCCN2C(=O)[C@@H](Cc2cccc3ccccc23)NC(=O)[C@H](CC(C)C)NC(=O)[C@H](CCCN)NC(=O)[C@H](C(C)C)NC(=O)[C@@H]2CCCN2C(=O)[C@@H](Cc2cccc3ccccc23)NC1=O` (cyclo(L[d1Nal]PV[Orn]L[d1Nal]PV[Orn])), for which, in data set [1], the selectivity ratio is greater than 0.1. On to `CC(C)C[C@@H]1NC(=O)[C@H](CCCN)NC(=O)[C@H](C(C)C)NC(=O)[C@@H]2CCCN2C(=O)[C@@H](Cc2ccc3ccccc3c2)NC(=O)[C@H](CC(C)C)NC(=O)[C@H](CCCN)NC(=O)[C@H](C(C)C)NC(=O)[C@@H]2CCCN2C(=O)[C@@H](Cc2ccc3ccccc3c2)NC1=O` (cyclo(L[d2Nal]PV[Orn]L[d2Nal]PV[Orn])), for which, in data set [1], the selectivity ratio is greater than 0.2. For the molecule `CC(C)C[C@@H]1NC(=O)[C@H](CCCN)NC(=O)[C@H](C(C)C)NC(=O)[C@@H]2CCCN2C(=O)[C@H]2Cc3ccccc3CN2C(=O)[C@H](CC(C)C)NC(=O)[C@H](CCCN)NC(=O)[C@H](C(C)C)NC(=O)[C@@H]2CCCN2C(=O)[C@H]2Cc3ccccc3CN2C1=O` (cyclo(L[dTic]PV[Orn]L[dTic]PV[Orn])), the selectivity ratio in data set [2] is greater than 6; in data set [3], greater than 10.2.

The values above are taken from ChEMBL document CHEMBL1143367, “Therapeutic index of gramicidin S is strongly modulated by D-phenylalanine analogues at the beta-turn” (J Med Chem, 2009).
